Active and inactive are the calls of the source. The rule behind the calls is not given here. Square brackets hold non-standard residues; d marks the D form. Peptide text beside a SMILES is read from it. Hyp = O=C(O)[C@@H]1C[C@@H](O)CN1; Ahx = NCCCCCC(=O)O
What was measured:
[1] = tested on: MCF7; assay: Inhibition of colony formation in human MCF7 cells at 10 uM incubated for 2 weeks by crystal violet staining based assay; type: functional, cell-based
Procedure, shortened: (§1)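 Cells are seeded at 1 × 10^3/well and treated with peptide (10 μM) for 2 weeks, alone or with JQ1 5 μM, iJMJD6 10 μM, ICI 2.5 μM, or tamoxifen 3 μM (tamoxifen-resistant lines). Colonies are stained with crystal violet, dissolved in 10% acetic acid, and read at 590 nm. Three biological repeats.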

[2] = tested on: T47D; assay: Inhibition of colony formation in human T47D cells at 10 uM incubated for 2 weeks by crystal violet staining based assay; type: functional, cell-based; procedure, shortened: as §1
[3] = tested on: MDA-MB-231; assay: Antitumor activity against human MDA-MB-231 cells xenografted in BALB/c nude mouse assessed as reduction in tumor growth at 25 mg/kg, ip administered every 2 days; type: functional, organism-based
Procedure, shortened: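 Female BALB/c nude mice, 4–6 wk, given 5 × 10^6 cells in PBS subcutaneously; MCF7 mice also had E2 (10^-2 M) brushed on the neck every 2 days. Randomised at ~50 mm3. Peptide in 0.9% saline, 25 mg/kg ip every 2 days. Caliper volume (1/2 × L × W²) every 2 days.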

[4] = tested on: MCF7; assay: Downregulation of c-Myc gene expression in human MCF7 cells at 10 uM incubated for 6 hrs by RT-qPCR analysis; type: functional, cell-based
Procedure, shortened: (§2)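 Cells treated with peptide (10 μM) for 6 h; c-Myc, N-myc and CCND1 mRNA measured by RT-qPCR. Three biological repeats.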

[5] = tested on: MDA-MB-231; assay: Downregulation of c-Myc gene expression in human MDA-MB-231 cells at 10 uM incubated for 6 hrs by RT-qPCR analysis; type: functional, cell-based; procedure, shortened: as §2
[6] = tested on: MDA-MB-231; assay: Downregulation of […] gene expression in human MDA-MB-231 cells at 10 uM incubated for 6 hrs by RT-qPCR analysis; type: functional, cell-based; procedure, shortened: as §2
[7] = Downregulation of BRD4 protein expression in human MDA-MB-231 cells assessed as fold change in remaining BRD4 level at 10 uM incubated for 24 hrs by immunoblotting analysis (reference value: 1); type: functional
Procedure, shortened: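 Cells treated with peptide (10 μM) for 24 h. Lysates in Tris/NaCl/EDTA/1% Triton X-100, run on 10% SDS-PAGE and immunoblotted with ECL detection. β-actin as loading control. Three repeats, quantified against untreated cells.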

[8] = Downregulation of c-Myc protein expression in human MDA-MB-231 cells assessed as fold change in remaining c-Myc level at 10 uM incubated for 24 hrs by immunoblotting analysis (reference value: 1); type: functional
Procedure, shortened: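 Cells (MCF7 or MDA-MB-231 in DMEM, 10% FBS, 37 °C, 5% CO2) are treated with peptide for 24 h. Lysates are taken in Tris/NaCl/EDTA/1% Triton buffer and run on 10% SDS-PAGE. Immunoblots are normalised to β-actin loading control; three repeats.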

[9] = tested on: Mus musculus; assay: Downregulation of CCND1 mRNA expression in BALB/c mouse tumor xenografted with human MDA-MB-231 cells at 25 mg/kg, ip administered every 2 days by RT-qPCR analysis; type: functional, organism-based
[10] = tested on: MCF7; assay: Inhibition of colony formation in human MCF7 cells at 10 uM incubated for 2 weeks in presence of 5 uM JQ1 by crystal violet staining based assay; type: functional, cell-based; procedure, shortened: as §1
[11] = Toxicity in BALB/c mouse xenografted with human MCF7 cells assessed as change in heart morphology at 12.5 mg/kg, ip administered every 2 days in presence of 50 mg/kg JQ1; type: organism-based; settings: in vivo, 48 h
[12] = Toxicity in BALB/c mouse xenografted with human MCF7 cells assessed as change in kidney morphology at 12.5 mg/kg, ip administered every 2 days in presence of 50 mg/kg JQ1; type: organism-based; settings: in vivo, 48 h
[13] = Toxicity in BALB/c mouse xenografted with human MCF7 cells assessed as change in spleen morphology at 12.5 mg/kg, ip administered every 2 days in presence of 50 mg/kg JQ1; type: organism-based; settings: in vivo, 48 h
[14] = Toxicity in BALB/c mouse xenografted with human MDA-MB-231 cells assessed as change in spleen weight at 12.5 mg/kg, ip administered every 2 days in presence of 50 mg/kg JQ1; type: organism-based; settings: in vivo, 48 h
Procedure, shortened: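 Female BALB/c nude mice (4–6 weeks) carried sc MDA-MB-231 xenografts (5 × 10^6 cells) and were randomized at about 50 mm3. Peptide (12.5 mg/kg ip in saline) and JQ1 (50 mg/kg ip, DMSO/10% HPBCD 1:10) were given every 2 days, alone or combined. Body weight was recorded, and heart, liver, spleen, lung and kidney morphology and weight were assessed.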

[15] = tested on: MDA-MB-231; assay: Antiproliferative activity against human MDA-MB-231 cells at 10 uM incubated for 1 week in presence of JMJD6 inhibitor by CellTiter 96 Aqueous One Solution based assay; type: functional, cell-based; settings: time 1.0 weeks
Procedure, shortened: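 Cells seeded at 2 × 10^3/well and treated with peptide (10 μM) alone or combined with JQ1 (5 μM), iJMJD6 (10 μM) or ICI (2.5 μM), as the line states. Viability read by MTS reagent, 1 h at 37 °C, A490. Three biological repeats.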

[16] = tested on: T47D; assay: Antiproliferative activity against human T47D cells at 10 uM incubated for 1 week in presence of JMJD6 inhibitor by CellTiter 96 Aqueous One Solution based assay; type: functional, cell-based; settings: time 1.0 weeks
[17] = Toxicity in BALB/c mouse xenografted with human MCF7 cells assessed as change in liver at 12.5 mg/kg, ip administered every 2 days in presence of 12.5 mg/kg JMJD6 inhibitor; type: organism-based; settings: in vivo, 48 h
Procedure, shortened: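 Female BALB/c nude mice carried MCF7 xenografts (5 × 10^6 cells sc, E2 10–2 M brushed every 2 days) and were randomized at about 50 mm3. Peptide was given at 12.5 mg/kg ip every 2 days, and iJMJD6 (DMSO/PBS 1:20) at 12.5 mg/kg ip every other day, alone or combined. Body and organ weights were recorded.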

[18] = tested on: MCF7; assay: Antiproliferative activity against human MCF7 cells at 10 uM incubated for 1 week in presence of tamoxifen by CellTiter 96 Aqueous One Solution based assay; type: functional, cell-based; settings: time 1.0 weeks
Procedure, shortened: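 Tamoxifen-resistant MCF7 or T47D cells treated with peptide (10 μM) or tamoxifen (3 μM), alone or combined. Viability read by MTS reagent, 1 h at 37 °C, A490.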

[19] = tested on: MCF7; assay: Inhibition of colony formation in human MCF7 cells at 10 uM incubated for 2 weeks in presence of tamoxifen by crystal violet staining based assay; type: functional, cell-based; procedure, shortened: as §1
[20] = Downregulation of BRD4 protein expression in BALB/c mouse tumor xenografted with human MCF7 cells assessed as fold change in remaining BRD4 level at 25 mg/kg, ip administered every 2 days by immunoblotting analysis; type: functional
Procedure, shortened: (§3)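 Tumours taken from xenograft mice dosed with peptide at 25 mg/kg ip every 2 days. […] Three repeats.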

[21] = Downregulation of N-myc protein expression in BALB/c mouse tumor xenografted with human MCF7 cells assessed as fold change in remaining N-myc level at 25 mg/kg, ip administered every 2 days by immunoblotting analysis; type: functional; procedure, shortened: as §3
[22] = Downregulation of BRD4 protein expression in BALB/c mouse tumor xenografted with human MDA-MB-231 cells assessed as fold change in remaining BRD4 level at 25 mg/kg, ip administered every 2 days by immunoblotting analysis; type: functional; procedure, shortened: as §3

| Molecule | inhibition [1] | inhibition [2] | Activity [3] | Activity [4] | Activity [5] | Activity [6] | fold change (FC) [7] | fold change (FC) [8] | Activity [9] | inhibition [10] | Activity [11] | Activity [12] | Activity [13] | Activity [14] | Activity [15] | Activity [16] | Activity [17] | Activity [18] | inhibition [19] | fold change (FC) [20] | other results |
| --- | --- | --- | --- | --- | --- | --- | --- | --- | --- | --- | --- | --- | --- | --- | --- | --- | --- | --- | --- | --- | --- |
| H-YGRKKRRQRRRRNQKFKCGE-OH | Active | Active | Active | Active | Active | Active | 1.06 | 0.77 | Active | Active | Non-Toxic | Non-Toxic | Non-Toxic | Non-Toxic | Active | Active | Non-Toxic | Active | Active | 0.54 | fold change (FC) [21]: 0.38; fold change (FC) [22]: 0.63 |
| CC[C@H](C)[C@H](NC(=O)[C@H](Cc1ccc(O)cc1)NC(=O)[C@@H]1C[C@@H](O)CN1C(=O)[C@H](C)NC(=O)[C@@H](NC(=O)CCCCCNC(=O)[C@H](CCC(=O)O)NC(=O)CNC(=O)[C@H](CS)NC(=O)[C@H](CCCCN)NC(=O)[C@H](Cc1ccccc1)NC(=O)[C@H](CCCCN)NC(=O)[C@H](CCC(N)=O)NC(=O)[C@H](CC(N)=O)NC(=O)[C@H](CCCNC(=N)N)NC(=O)[C@H](CCCNC(=N)N)NC(=O)[C@H](CCCNC(=N)N)NC(=O)[C@H](CCCNC(=N)N)NC(=O)[C@H](CCC(N)=O)NC(=O)[C@H](CCCNC(=N)N)NC(=O)[C@H](CCCNC(=N)N)NC(=O)[C@H](CCCCN)NC(=O)[C@H](CCCCN)NC(=O)[C@H](CCCNC(=N)N)NC(=O)CNC(=O)[C@@H](N)Cc1ccc(O)cc1)[C@@H](C)CC)C(=O)O (H-YGRKKRRQRRRRNQKFKCGE[Ahx]IA[Hyp]YI-OH) | Active | Active | Active | Active | Active | Active | 0.55 | 0.85 | Active | Active | Non-Toxic | Non-Toxic | Non-Toxic | Non-Toxic | Active | Active | Non-Toxic | Active | Active | 0.16 | fold change (FC) [21]: 0.43; fold change (FC) [22]: 0.15 |

Source: ChEMBL document CHEMBL5543129, “Peptide Inhibitor Targeting the Extraterminal Domain in BRD4 Potently Suppresses Breast Cancer Both In Vitro and In Vivo” (J Med Chem, 2024)
